# Assay outcomes (PubChem BioAssay)
# The list is not random: actives were taken first. Their share in the collection is about 1.6%.
# Neddyl block: inhibitors of human cullin neddylation. TR-FRET cullin neddylation, biochemical. calls only at 25 µM. 360,000 tested, 0.58% active. AID 651699; in the data active = inhibition above about 36%
# proCasp7 act: activates human procaspase-7, counter-screen for procaspase-3 activators. P55210. recombinant procaspase-7, Ac-DEVD-pNA absorbance 405 nm; D23A/D198A/D206A triple mutant, cannot self-cleave; scale: DMSO 0, 5 µM enzyme 100. activation, % at 8.5 µM. 330,000 tested, 0.093% active. AID 463210;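 active = percent activation above the screen-wide mean plus 3 SD, cut at about 25% in these data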
# Target sequence (P55210 whole entry D23A/D198A/D206A): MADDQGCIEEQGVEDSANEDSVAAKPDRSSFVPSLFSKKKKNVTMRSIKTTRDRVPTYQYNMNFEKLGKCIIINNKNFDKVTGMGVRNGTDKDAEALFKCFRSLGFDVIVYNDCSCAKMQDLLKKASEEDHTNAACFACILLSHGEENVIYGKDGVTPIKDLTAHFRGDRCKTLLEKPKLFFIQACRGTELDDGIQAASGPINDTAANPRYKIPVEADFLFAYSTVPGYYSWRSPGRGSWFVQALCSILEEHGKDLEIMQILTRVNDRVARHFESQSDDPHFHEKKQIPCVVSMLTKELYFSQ
#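 Assay system – Uncleavable procaspase-7 mutant enzyme · Quantity – 2 µM procaspase-7 mutant as dispensed · Times – 1 h preincubation, 2 h reaction · Dosing – single nominal 8.5 µM compound dose, 0.8% DMSO final · Buffer or medium – Zinc-free 50 mM HEPES buffer, pH 7.4, with NaCl and Triton X-100 · Detection – Epi-absorbance of released pNA at 405 nm, two timepoints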
# procasp3 activ: procaspase-3 (human) activation. recombinant procaspase-3 D3A, Ac-DEVD-pNA absorbance 405 nm. AID 463141. activation, % at 8.5 µM. P42574. 330,000 tested, 0.11% active;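 active = activation above the mean of all tested compounds plus 3 SD, cut at about 21% in these data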;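 note: 0% = DMSO alone and 100% = DMSO wells spiked with extra 5 µM PC-3 D3A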
# Target sequence (P42574 whole entry D9A/D28A/D175A): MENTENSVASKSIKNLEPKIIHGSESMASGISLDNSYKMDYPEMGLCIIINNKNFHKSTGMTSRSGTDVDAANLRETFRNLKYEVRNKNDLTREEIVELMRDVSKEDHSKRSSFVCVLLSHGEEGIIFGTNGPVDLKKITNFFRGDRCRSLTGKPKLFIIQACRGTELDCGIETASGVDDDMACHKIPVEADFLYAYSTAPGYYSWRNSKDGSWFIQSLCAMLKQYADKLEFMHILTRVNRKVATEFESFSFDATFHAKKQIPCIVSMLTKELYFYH
#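 Test system: Procaspase-3 D3A mutant; medium: Zinc-free HEPES/NaCl buffer with 0.01% Triton X-100 at pH 7.4; reagent: DEVD-pNA substrate; doses: one concentration, 8.5 µM nominal, 0.8% DMSO; times: 1 h preincubation plus 2 h reaction at 25 °C; signal: Epi-absorbance at 405 nm of released p-nitroaniline, 0 and 120 min; replicates: singlicate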
# KLK7 zymogen act: activators of human kallikrein-7 zymogen. P49862. purified proKLK7, EDANS-DABCYL substrate fluorescence; 100% is mature enzyme control, 0% vehicle. activation, % at 7 µM. 370,000 tested, 0.9% active;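 active = activation above the mean of all tested compounds plus 3 SD, computed per campaign excluding outliers beyond control limits, cut at about 13% in these data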
# KLK7 act conf: confirmation of human kallikrein-7 zymogen activators | shares compounds with KLK7 zymogen act | purified proKLK7, EDANS-DABCYL substrate fluorescence; scaled: vehicle 0, mature enzyme 100 | activation, % at 7 µM | 3,200 tested, 68% active | AID 686949;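 active = activation, as change over the incubation, above the mean of all tested compounds plus 3 SD, cut at about 13% in these data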
# EDANS-DABCYL int: fluorescence interference counter-screen for KLK7 activators | EDANS-DABCYL substrate fluorescence interference, no enzyme, 4 h; solvent 0%, active enzyme control 100% | shares compounds with KLK7 zymogen act | 3,200 tested, 80% active | activation, % at 7 µM;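 active = activation above the all-compound mean plus 3 SD, ignoring values outside control-based bounds, cut at about 4.8% in these data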;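 note: value is the 4 h activation minus the activation read at time zero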
# EDANS interf: EDANS fluorescence interference in dose response, no enzyme; 250 tested, 20% active; AID 720493; EDANS-DABCYL peptide fluorescence interference; EC50, µM; shares compounds with KLK7 zymogen act;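 active = compounds that raise the fluorescence signal in this interference counterscreen, with EC50 at or below 10 µM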;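 note: intact quenched peptide substrate alone read at 355 nm excitation and 520 nm emission; signal is fluorescence gain from T0 to T4 after four hours at room temperature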
# The depositor's hits bear a star; i = inactive; · = not tested or not shown.
SMILES,Neddyl block,proCasp7 act,procasp3 activ,KLK7 zymogen act,KLK7 act conf,EDANS-DABCYL int,others
Cc1cccc(-n2c(SCC(=O)N3CCCC3)nc3n[nH]c(C)c3c2=N)c1,i,2,12,30*,70*,43*,EDANS interf=i
COC(=O)C[C@H]1CC[C@@H]2[C@@H](COc3ccc(NC(=O)Nc4ccccc4OC)cc3C(=O)N2C)O1,·,·,·,0,·,·,
O=C(O)CCCCCNS(=O)(=O)c1ccc2c3c(cccc13)C(=O)N2,·,·,·,63*,61*,69*,
O=C(O)CSc1ncnc2scc(-c3ccc(Br)cc3)c12,i,8,2,0,·,·,
CC(C)c1cc(NCC2CCCO2)n2c(nc3ccccc32)c1C#N (stereo not given),·,-4,-2,21*,-12,-17,
Cc1ccc2c(c1)c1c3n2CCN=C3CCC1,i,1,-2,30*,3,9.7*,
O=C(N/N=C/c1ccncc1)c1nc2ccccc2c(=O)[nH]1,i,8,-7,0,·,·,
CN1C(=O)C[C@@](C#N)(C(=O)NCCc2ccccc2)[C@H]1c1ccccc1,·,·,·,1,·,·,
COc1ccc(C)cc1NCc1cc(=O)oc2cc(-c3ccccc3)c(O)cc12,i,11,4,1,·,·,
N#Cc1cc2c(=O)n3ccccc3nc2n(-c2ccccc2Cl)c1=O,·,-11,-3,31*,32*,36*,
Cc1nn(-c2ccccc2)c(=O)c2ccccc12,i,1,1,0,·,·,
Fc1ccc(-c2ccnc3nc(-n4cccc4)nn23)cc1,i,3,1,0,·,·,
NC(=O)c1cc(NC(=O)COC(=O)CCCN2C(=O)c3cccc4cccc(c34)C2=O)cc(C(N)=O)c1,i,19,9,3,·,·,
COCCCn1c(C(=O)N2CCOCC2)cc2c(=O)n3ccccc3nc21,·,-2,-2,47*,72*,80*,
COc1ccc(-c2cc(C(=O)Nc3cc(C)on3)c3ccccc3n2)c(OC)c1,·,-4,5,0,·,·,
COc1cc(C2Nc3ccc4ccccc4c3C3=C2C(=O)CC(C)(C)C3)ccc1OCC(=O)O (stereo not given),·,0,0,16*,-60,-54,
Cc1cccnc1NC(=S)NC(=O)c1cncc(Br)c1,i,9,-7,32*,·,·,
COc1ccc(NC(=O)c2ccc(-c3ccc(OC)cc3)s2)cc1,i,0,5,0,·,·,
CC(=O)Nc1ccc(-c2ccc3nnc(C)n3n2)cc1,i,-6,-1,1,·,·,
CCC(N=c1cc(-c2ccc(OC)c(OC)c2)oc2ccc(C)cc12)C(=O)O (stereo not given),i,-4,0,19*,29*,26*,
O=c1c2ccccc2n(Cc2ccccc2)n1[C@@H](Cc1ccccc1)Cn1cc(C2CCCC2)nn1,·,·,·,-4,·,·,
Cn1c(=O)c2cc(NC(=O)NCCc3ccccc3)ccc2n1Cc1ccc(F)cc1,·,·,·,16*,1,0,
CN(C)Cc1c(O)ccc2cc(-c3nc4ccccc4n3C)c(=O)oc12,i,-16,-7,78*,67*,77*,
COc1ccc(N(CC(=O)Nc2ccc(C)cn2)S(=O)(=O)c2c(C)noc2C)cc1,i,4,-6,16*,1,0,
CCC(C)Nc1cc(C)c(C#N)c2nc3ccccc3n12 (stereo not given),·,-2,0,26*,-1,3,
SMILES,Neddyl block,proCasp7 act,procasp3 activ,KLK7 zymogen act,KLK7 act conf,EDANS-DABCYL int,others
O=c1c2cc(N3CCOCC3)ccc2[nH]c(=S)n1CCCN1CCCCC1,·,-4,-6,121*,29*,24*,EDANS interf=>69
Cc1cc2c(=Cc3ccc(N(C)C)cc3)c3ccccc3n2[n+]1C,i,·,·,0,·,·,
C=CCN(CC#Cc1ccc(C(F)(F)F)cc1)Cc1ccc(OC)cc1OC,·,·,·,0,·,·,
COc1ccc(C2C(C(=O)c3ccco3)=C(O)C(=O)N2CCc2ccccc2)cc1OC (stereo not given),i,-27,-13,1,·,·,
CCN1CCCC1Cn1cnc2c([nH]c3ccc(C)cc32)c1=O (stereo not given),·,3,-1,16*,5,5.0*,
COC(=O)C1Cc2c([nH]c3ccccc23)CN1 (stereo not given),·,-5,-2,19*,11,8.9*,
CC1CCCN(C(=O)c2cc3c(=O)n4ccccc4nc3s2)C1 (stereo not given),·,1,-1,26*,30*,34*,
CN(CC(=O)Nc1ccc(F)c(F)c1F)C(=O)CN1C(=O)C2CCCCC2C1=O (stereo not given),i,10,8,0,·,·,
Cc1ccc(-n2[nH]c(C)c(/C=N/NC(=O)c3ccc(O)cc3O)c2=O)cc1,·,-30,-11,·,·,·,
COC(=O)[C@]12C[C@H](CC(=O)N3CCN(C(=O)C4CC4)CC3)C(=O)N(Cc3cccc4ccccc34)C1=C[C@H](C(C)(C)C)O[C@@H]2C,·,·,·,0,·,·,
O=C(Cn1c(-c2cncs2)nc2ccccc21)N1CCOCC1,·,·,·,0,·,·,
CNS(=O)(=O)c1cc(S(=O)(=O)NC)c2cccc3c2c1NC3=O,·,-1,-7,21*,21*,21*,
COCCNC(=S)Nc1cc(OC)c(OC)cc1C#N,i,·,·,-1,·,·,
CNC(=O)c1ccc(-c2ccc(OC)cc2)s1,·,5,-8,50*,56*,66*,
Cc1ccc(CN2CCSc3ccc(C(=O)NCCCN4CCN(C)CC4)cc32)cc1,i,3,7,39*,-67,-78,
C#CCNC(=O)C[C@H]1C[C@@]2(C(=O)OC)C(=C[C@H](C(C)C)O[C@@H]2C2CC2)N(CCCCCCCC)C1=O,·,·,·,0,·,·,
Cc1cccn2c(=O)c3cc(C(=O)NCc4ccccc4)c(=N)n(CCCN4CCOCC4)c3nc12,·,·,·,18*,-5,-2,
COc1cccc(-c2cnc3cccnn23)c1,·,·,·,46*,39*,45*,
COC(=O)C1=CN(Cc2ccc(OC)cc2)C=C(C(=O)OC)C1c1ccsc1,·,-15,4,-35,·,·,
Cn1c(=O)c2cc(NC(=O)CCc3ccc4c(c3)OCO4)ccc2n1Cc1ccc(F)cc1,i,·,·,32*,65*,72*,
COc1ccc(NC(=O)C2c3ccccc3OCC(=O)N2Cc2ccco2)cc1 (stereo not given),i,·,·,0,·,·,
COc1cccc(CN(C)Cc2cc(=O)oc3cc(O)c(Cl)cc23)c1,·,2,0,38*,28*,37*,
COc1ccc(OC)c(/C=N/NC(=O)C(=O)N2CCCC2)c1,i,8,11,59*,48*,46*,
Cc1cc(NS(=O)(=O)c2ccc(NC(=O)c3cc4ccccc4o3)cc2)nc(C)n1,i,-1,8,-1,·,·,
Cc1cc(C(=O)COc2ccc3ccc(=O)oc3c2)c(C)n1Cc1cccs1,·,-2,-12,78*,73*,89*,
Nc1c(C(=O)CSc2n[nH]c(-c3ccccc3)n2)c(=O)[nH]c(=O)n1C1CC1,i,·,·,0,·,·,
